Reference: PMC9058365 (RSC Advances, 2020)

Tests used:
Pharmacokinetic study = type: in vivo; conditions: rabbit plasma, n = 3; for T max: 5 IU kg^−1, HPLC; for AUC0–12: 5 IU kg^−1, trapezoidal method, mean ± SD
[1] = system: diabetic rabbits (streptozotocin); experiment: In vivo anti-diabetic study; parameters: species or system rabbit; conditions: at 4 h, subcutaneous injection, n = 3
Summary of the method: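 Male New Zealand albino rabbits (1.5–2.0 kg) made diabetic by intravenous streptozotocin (65 mg kg−1, in citrate buffer pH 5.0) given in the evening for three days. Baseline blood glucose was taken on day 1 after overnight fasting. Blood glucose was followed over time and expressed as % of initial level, n = 3 per group.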

[2] = system: New Zealand albino rabbits; experiment: In vivo tolerance study; conditions: rabbit eye, scale 0-3, n = 3
Summary of the method: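 Male New Zealand albino rabbits (1.5–2.0 kg) free of ocular inflammation, housed at 25 ± 2 °C, 75% RH, 12:12 h light cycle. Nine animals were split into three groups of three. […] Macroscopic signs were graded at 0.5, 4.0 and 16.0 h, and scores were summed into an overall irritation index.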

[3] = rabbits, administered topically via ocular route; ref 25 (Yamamoto et al., 1989); cited from earlier work
[4] = 0.5 h after single instillation of 50 μl
[5] = 4.0 h after single instillation of 50 μl
[6] = 16.0 h after single instillation of 50 μl

Substance: Subcutaneous insulin injection: subcutaneous injection of human insulin solution
- T max (Pharmacokinetic study; subcutaneous injection): 30 min
- AUC0–12 (Pharmacokinetic study; subcutaneous injection): 197.38 ± 2.76 µg·h/mL
- drop in blood glucose level [1]: 71.08 ± 3.24

Substance: Insulin [Plain insulin solution]
- T max (Pharmacokinetic study; ocular instillation): 19.8 min
- AUC0–12 (Pharmacokinetic study; ocular instillation): 1.87 ± 1.7 µg·h/mL
- Conjunctiva grade [2, 4]: 0
- Cornea grade [2, 4]: 0
- Discharge grade [2, 4]: 0
- Lids grade [2, 4]: 0
- Conjunctiva grade [2, 5]: 0
- Cornea grade [2, 5]: 0
- Discharge grade [2, 5]: 1
- Discomfort grade [2, 5]: 0
- Lids grade [2, 5]: 0
- Conjunctiva grade [2, 6]: 0
- Cornea grade [2, 6]: 0
- Discharge grade [2, 6]: 0
- Discomfort grade [2, 6]: 0
- Lids grade [2, 6]: 0

Substance: insulin
- bioavailability [3]: less than 1%
